System: Fibroblast
Test: Multiplex assay against human fibroblast
Type: toxicity, cell-based
In short: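 Live cells carried four stains from seeding: Hoechst33342, BioTracker Green Microtubule Cytoskeleton Dye, MitoTracker Red and Annexin V Alexa Fluor 680. They were imaged on a CQ1 microscope at 37°C and 5% CO2 after compound addition. Using CellPathfinder machine-learning gating, cells were split into Hoechst high-intensity objects or normal cells, normal cells into healthy, pyknosed or fragmented nuclei, and pyknosed cells into mitotic or apoptotic; tubulin, mitochondrial-mass and membrane-permeability phenotypes are per cents of healthy-nucleus cells.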

[1] = 12 h, 1 µM, compound concentration 1 uM, replicate 1
[2] = 12 h, 1 µM, compound concentration 1 uM, replicate 2
[3] = 12 h, 10 µM, compound concentration 10 uM, replicate 1
[4] = 12 h, 10 µM, compound concentration 10 uM, replicate 2
[5] = 24 h, 1 µM, compound concentration 1 uM, replicate 1
[6] = 24 h, 1 µM, compound concentration 1 uM, replicate 2
[7] = 24 h, 10 µM, compound concentration 10 uM, replicate 1
[8] = 24 h, 10 µM, compound concentration 10 uM, replicate 2
[9] = 48 h, 1 µM, compound concentration 1 uM, replicate 1
[10] = 48 h, 1 µM, compound concentration 1 uM, replicate 2
[11] = 48 h, 10 µM, compound concentration 10 uM, replicate 1
[12] = 48 h, 10 µM, compound concentration 10 uM, replicate 2

## CCCn1c(=O)c2[nH]c(-c3cnn(Cc4cccc(C(F)(F)F)c4)c3)nc2n(CC)c1=O [GS 6201]
[1]
  Population Apoptotic (%): 51%
  Population Fragmented Nuclei (%): 26%
  Population Healthy Nuclei (%): 32%
  Population Hoechst High Intensity Objects (%): 11%
  Population Membrane Permeable-Phenotype (%): 33%
  Population Mitochondria Different-Phenotype (%): 14%
  Population Mitotic Cells (%): 48%
  Population Normal (%): 88%
  Population Pyknosed Nuclei (%): 41%
  Population Tubulin-Different-Phenotype (%): 59%
  Total Cell Count: 95
[2]
  Population Apoptotic (%): 42%
  Population Fragmented Nuclei (%): 4%
  Population Healthy Nuclei (%): 88%
  Population Hoechst High Intensity Objects (%): 2%
  Population Membrane Permeable-Phenotype (%): 8%
  Population Mitochondria Different-Phenotype (%): 9%
  Population Mitotic Cells (%): 57%
  Population Normal (%): 97%
  Population Pyknosed Nuclei (%): 7%
  Population Tubulin-Different-Phenotype (%): 28%
  Total Cell Count: 75
[3]
  Population Apoptotic (%): 76%
  Population Fragmented Nuclei (%): 48%
  Population Healthy Nuclei (%): 18%
  Population Hoechst High Intensity Objects (%): 31%
  Population Membrane Permeable-Phenotype (%): 25%
  Population Mitochondria Different-Phenotype (%): 17%
  Population Mitotic Cells (%): 24%
  Population Normal (%): 68%
  Population Pyknosed Nuclei (%): 33%
  Population Tubulin-Different-Phenotype (%): 46%
  Total Cell Count: 221
[4]
  Population Apoptotic (%): 50%
  Population Fragmented Nuclei (%): 17%
  Population Healthy Nuclei (%): 77%
  Population Hoechst High Intensity Objects (%): 5%
  Population Membrane Permeable-Phenotype (%): 3%
  Population Mitochondria Different-Phenotype (%): 20%
  Population Mitotic Cells (%): 50%
  Population Normal (%): 94%
  Population Pyknosed Nuclei (%): 4%
  Population Tubulin-Different-Phenotype (%): 10%
  Total Cell Count: 98
[5]
  Population Apoptotic (%): 70%
  Population Fragmented Nuclei (%): 21%
  Population Healthy Nuclei (%): 42%
  Population Hoechst High Intensity Objects (%): 20%
  Population Membrane Permeable-Phenotype (%): 32%
  Population Mitochondria Different-Phenotype (%): 10%
  Population Mitotic Cells (%): 29%
  Population Normal (%): 79%
  Population Pyknosed Nuclei (%): 36%
  Population Tubulin-Different-Phenotype (%): 82%
  Total Cell Count: 83
[6]
  Population Apoptotic (%): 50%
  Population Fragmented Nuclei (%): 5%
  Population Healthy Nuclei (%): 90%
  Population Hoechst High Intensity Objects (%): 4%
  Population Membrane Permeable-Phenotype (%): 2%
  Population Mitotic Cells (%): 50%
  Population Normal (%): 95%
  Population Pyknosed Nuclei (%): 4%
  Population Tubulin-Different-Phenotype (%): 30%
  Total Cell Count: 81
[7]
  Population Apoptotic (%): 87%
  Population Fragmented Nuclei (%): 51%
  Population Healthy Nuclei (%): 24%
  Population Hoechst High Intensity Objects (%): 26%
  Population Membrane Permeable-Phenotype (%): 29%
  Population Mitochondria Different-Phenotype (%): 12%
  Population Mitotic Cells (%): 12%
  Population Normal (%): 73%
  Population Pyknosed Nuclei (%): 23%
  Population Tubulin-Different-Phenotype (%): 56%
  Total Cell Count: 224
[8]
  Population Apoptotic (%): 50%
  Population Fragmented Nuclei (%): 17%
  Population Healthy Nuclei (%): 72%
  Population Hoechst High Intensity Objects (%): 3%
  Population Membrane Permeable-Phenotype (%): 5%
  Population Mitochondria Different-Phenotype (%): 11%
  Population Mitotic Cells (%): 50%
  Population Normal (%): 96%
  Population Pyknosed Nuclei (%): 10%
  Population Tubulin-Different-Phenotype (%): 9%
  Total Cell Count: 139
[9]
  Population Apoptotic (%): 69%
  Population Fragmented Nuclei (%): 38%
  Population Healthy Nuclei (%): 41%
  Population Hoechst High Intensity Objects (%): 20%
  Population Membrane Permeable-Phenotype (%): 25%
  Population Mitochondria Different-Phenotype (%): 17%
  Population Mitotic Cells (%): 30%
  Population Normal (%): 79%
  Population Pyknosed Nuclei (%): 19%
  Population Tubulin-Different-Phenotype (%): 67%
  Total Cell Count: 84
[10]
  Population Apoptotic (%): 100%
  Population Fragmented Nuclei (%): 20%
  Population Healthy Nuclei (%): 76%
  Population Hoechst High Intensity Objects (%): 11%
  Population Membrane Permeable-Phenotype (%): 13%
  Population Mitochondria Different-Phenotype (%): 5%
  Population Mitotic Cells (%): 0%
  Population Normal (%): 89%
  Population Pyknosed Nuclei (%): 3%
  Population Tubulin-Different-Phenotype (%): 35%
  Total Cell Count: 100
[11]
  Population Apoptotic (%): 84%
  Population Fragmented Nuclei (%): 61%
  Population Healthy Nuclei (%): 26%
  Population Hoechst High Intensity Objects (%): 31%
  Population Membrane Permeable-Phenotype (%): 41%
  Population Mitochondria Different-Phenotype (%): 4%
  Population Mitotic Cells (%): 15%
  Population Normal (%): 68%
  Population Pyknosed Nuclei (%): 11%
  Population Tubulin-Different-Phenotype (%): 48%
  Total Cell Count: 234
[12]
  Population Apoptotic (%): 0%
  Population Fragmented Nuclei (%): 28%
  Population Healthy Nuclei (%): 67%
  Population Hoechst High Intensity Objects (%): 11%
  Population Membrane Permeable-Phenotype (%): 12%
  Population Mitochondria Different-Phenotype (%): 1%
  Population Mitotic Cells (%): 100%
  Population Normal (%): 88%
  Population Pyknosed Nuclei (%): 4%
  Population Tubulin-Different-Phenotype (%): 63%
  Total Cell Count: 109
